What all share (format): functional, cell-based
One test deals with A549. As to the kind of experiment: Cytotoxicity against human A549 cells after 24 hrs by MTT assay. The conditions noted are these: A549, 24 h. An outline of the steps:
(§1)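 Cell lines from ATCC, seeded at 3000 cells per well and left 24 h before exposure to a range of compound concentrations. After 24 h of exposure, MTT was added and the plates were incubated another 24 h. Viability was read as absorbance at 570 nm, and IC50 values were calculated from these readings. Paclitaxel served as the positive control.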
Background: Formazan colour is commonly taken as a measure of viable cells.

The nature of test [1]: Cytotoxicity against human PC3M cells after 24 hrs by MTT assay. The conditions noted are these: PC-3M. In short, it runs like this: as §1
The subject of another test is HCT-8. In words: Cytotoxicity against human HCT8 cells after 24 hrs by MTT assay. The conditions noted are these: HCT-8, 24 h. An outline of the steps:
as §1

In a further test the test system is Bel-7402. In words: Cytotoxicity against human Bel7402 cells after 24 hrs by MTT assay. The conditions noted are these: Bel-7402, 24 h. In short, it runs like this:
as §1

The values below come from ChEMBL document CHEMBL1268860, “Revision of the Structures of 1,5-Dihydroxy-3,8-epoxyvalechlorine, Volvaltrate B, and Valeriotetrate C from Valeriana jatamansi and V. officinalis” (J Nat Prod, 2010).

Each structure is given as a SMILES string. A value given as a limit tells only on which side of the number the result lay.

As a reminder, the IC50 is the concentration at which inhibition is half-maximal. Read a low IC50 as greater potency in that assay. In the case of `C=C1[C@H]2O[C@@H](O)[C@@H]3[C@](CCl)(O2)[C@@H](OC(C)=O)C[C@]13O`, the half-maximal inhibitory concentration (IC50) (in the test with A549; in test [1]; in the test with HCT-8; in the test with Bel-7402) was over 10 µM in each case.
As for `C=C1[C@H]2O[C@@H](OCC)[C@@H]3[C@](CCl)(O2)[C@@H](OC(C)=O)C[C@]13O`, the IC50 (in the test with A549; in test [1]; in the test on HCT-8; in the test on Bel-7402) was over 10 µM throughout.
Turning to `C=C1[C@H]2O[C@H](OCC)[C@@H]3[C@](CCl)(O2)[C@@H](OC(C)=O)C[C@]13O`, the IC50 (in the test on A549; in test [1]; with HCT-8; in the test on Bel-7402) was over 10 µM in each case.
In the case of `C=C1[C@H]2O[C@@H](OC)[C@@H]3[C@](CCl)(O2)[C@@H](OC(C)=O)C[C@]13O`, the IC50 (in the test on A549; in test [1]; with HCT-8; in the test with Bel-7402) was over 10 µM in each case.
Consider `C=C1[C@H]2O[C@H](OC)[C@@H]3[C@](CCl)(O2)[C@@H](OC(C)=O)C[C@]13O`, for which the IC50 (in the test with A549; in test [1]; in the test with HCT-8; with Bel-7402) was over 10 µM throughout.
`CC(=O)O[C@H]1C[C@]2(O)C(COC(=O)[C@H](OC(=O)CC(C)C)C(C)C)=CO[C@@H](OC(=O)CC(C)C)[C@@H]2[C@@]1(O)CCl` [VOLVALTRATE B]: the 50% inhibitory concentration (IC50) in the test with A549 was 8.5 µM; in test [1], 2 µM; with HCT-8, 3.2 µM; with Bel-7402, 6.1 µM.
